From ChEMBL document CHEMBL1145477, “Activity of T-1106 in a hamster model of yellow Fever virus infection” (Antimicrob Agents Chemother, 2007) come the findings set out here.

Common to all, as to assay type: functional
The test system of assay [1] is Yellow fever virus. Kind of assay: Antiviral activity against YFV Jimenez infected in Syrian golden hamster assessed as mean day to death after 21 days post-infection at 50 mg/kg, ip bid for 7 days. The following applies: route intraperitoneal.
Assay [2] relates to Yellow fever virus. Kind of assay: Antiviral activity against YFV Jimenez infected in Syrian golden hamster assessed as serum alanine aminotransferase at 50 mg/kg, ip bid for 7 days. The following applies: route intraperitoneal. The essentials:
(§1)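 YFV (Jimenez)-infected female hamsters were treated b.i.d. i.p. or p.o. Serum was drawn by ocular sinus at 6 dpi. ALT was read with a colorimetric kit adapted to microplates: substrate plus serum for 30 min at 37°C, then colour reagent and developer, absorbance at 505 nm. Values are IU/liter against saline controls.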

Assay [3] has as its system Yellow fever virus. Kind of assay: Antiviral activity against YFV Jimenez infected in Syrian golden hamster assessed as weight change at 50 mg/kg, po bid for 7 days.
The test system of assay [4] is Yellow fever virus. The assay is described as follows: Antiviral activity against YFV Jimenez infected in Syrian golden hamster liver treated 4 hrs before viral challenge assessed as mean day to death at 50 mg/kg/day, ip bid for 8 days. The following applies: route intraperitoneal.
In assay [5] the test system is Yellow fever virus. The assay is described as follows: Antiviral activity against YFV Jimenez infected in Syrian golden hamster liver treated 4 hrs before viral challenge assessed as alanine aminotransferase at 50 mg/kg/day, ip bid for 8 days. The following applies: route intraperitoneal. The gist of the method:
as §1

Molecules are shown by their SMILES.

Turning to `NC(=O)c1ncn([C@@H]2O[C@H](CO)[C@@H](O)[C@H]2O)n1` [RIBAVIRIN], the Activity was determined as 6 days in the assay with Yellow fever virus [1]; 120 IU/L with Yellow fever virus [2]; 1.3 g with Yellow fever virus [3]; 6 days in the assay with Yellow fever virus [4]; 120 IU/L in the assay on Yellow fever virus [5].
